One compound from paper PMC8569940 (European journal of medicinal chemistry, 2020) can be followed below.

For one series, the system named is MDA-MB-231 cells. In words: Apoptosis detection assay. The format is cell-based, human. An outline of the steps:
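MDA-MB-231 cells seeded at 5 × 10^5 cells/mL in six-well plates. Treated with test compound at different concentrations for 24 h (48 h per results text); combretastatin A4 as positive control. Cells trypsinised, washed twice in cold PBS, resuspended in binding buffer, then stained with annexin V-FITC 15 min at room temperature. PI added for a further 15 min in the dark. Read by flow cytometry.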

The next series concerns Kunming mice. Kind of series: Acute toxicity study, single intraperitoneal dose. The format is in vivo. The procedure, abridged: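 Kunming mice, four groups of 8 (half male, half female), each given one intraperitoneal injection of test compound at 10, 20 or 40 mg/kg or vehicle. Mortality and clinical signs in eyes, skin and fur recorded. Body weights measured daily after treatment. Mice dissected to check for ascites and liver volume.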

The next series has as its system 4T1 tumor. Kind of series: In vivo antitumor effect, orthotopic 4T1 tumor-bearing mice. As to conditions: 2 mg/kg, in comparison with the control group.
In the next series the target is T1, AURKA (Homo sapiens, UniProt O14965).
T1 sequence (O14965 1-403): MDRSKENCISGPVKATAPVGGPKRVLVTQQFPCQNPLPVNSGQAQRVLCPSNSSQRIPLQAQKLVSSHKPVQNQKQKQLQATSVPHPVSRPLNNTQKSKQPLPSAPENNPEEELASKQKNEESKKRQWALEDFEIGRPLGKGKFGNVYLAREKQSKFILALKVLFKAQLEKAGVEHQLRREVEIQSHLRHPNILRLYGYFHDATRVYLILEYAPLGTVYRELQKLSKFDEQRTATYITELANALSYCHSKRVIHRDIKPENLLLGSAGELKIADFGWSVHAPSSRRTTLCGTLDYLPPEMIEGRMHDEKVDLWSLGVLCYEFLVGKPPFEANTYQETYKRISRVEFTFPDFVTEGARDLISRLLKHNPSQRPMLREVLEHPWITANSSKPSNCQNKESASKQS
In words: Enzyme inhibition AURKA. In kind it is biochemical. To be noted: tested at 100 μM.

The next series deals with MAPK10 (Homo sapiens, UniProt P53779). Kind of series: Enzyme inhibition MAPK10. The format is biochemical. As to conditions: tested at 100 μM.
The target of a further series is JAK2 (Homo sapiens, UniProt O60674). Kind of series: Enzyme inhibition JAK2. In kind it is biochemical.
Setting [1] is: female mice, highest dose group (40 mg/kg).

Sequence of JAK2 (O60674 whole entry): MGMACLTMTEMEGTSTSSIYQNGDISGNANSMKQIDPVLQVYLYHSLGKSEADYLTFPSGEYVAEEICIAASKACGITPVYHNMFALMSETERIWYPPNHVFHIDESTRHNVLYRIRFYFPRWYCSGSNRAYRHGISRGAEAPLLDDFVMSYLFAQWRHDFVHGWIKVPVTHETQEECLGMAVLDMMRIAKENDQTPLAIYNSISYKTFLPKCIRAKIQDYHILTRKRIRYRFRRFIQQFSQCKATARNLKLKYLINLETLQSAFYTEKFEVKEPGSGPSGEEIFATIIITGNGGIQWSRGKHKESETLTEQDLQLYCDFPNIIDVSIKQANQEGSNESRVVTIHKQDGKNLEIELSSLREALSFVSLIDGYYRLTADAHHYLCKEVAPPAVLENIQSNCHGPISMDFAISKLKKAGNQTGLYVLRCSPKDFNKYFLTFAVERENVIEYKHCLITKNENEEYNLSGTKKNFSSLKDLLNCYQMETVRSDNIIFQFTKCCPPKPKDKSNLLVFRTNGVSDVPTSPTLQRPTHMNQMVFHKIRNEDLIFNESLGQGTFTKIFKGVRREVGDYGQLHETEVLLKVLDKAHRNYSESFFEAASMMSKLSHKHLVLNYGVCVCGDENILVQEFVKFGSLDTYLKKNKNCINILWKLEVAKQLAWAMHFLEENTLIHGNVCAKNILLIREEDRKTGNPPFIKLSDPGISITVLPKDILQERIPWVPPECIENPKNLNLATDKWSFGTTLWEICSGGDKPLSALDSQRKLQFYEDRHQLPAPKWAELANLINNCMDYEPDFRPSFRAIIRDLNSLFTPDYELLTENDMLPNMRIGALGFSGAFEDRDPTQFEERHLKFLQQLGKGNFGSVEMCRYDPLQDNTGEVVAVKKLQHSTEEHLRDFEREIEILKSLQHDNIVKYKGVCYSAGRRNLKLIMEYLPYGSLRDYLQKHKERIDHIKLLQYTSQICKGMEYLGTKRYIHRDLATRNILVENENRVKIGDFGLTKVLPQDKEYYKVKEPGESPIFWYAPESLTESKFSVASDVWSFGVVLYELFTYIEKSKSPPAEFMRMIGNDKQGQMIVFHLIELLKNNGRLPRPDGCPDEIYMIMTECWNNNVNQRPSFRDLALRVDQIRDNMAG
Sequence of MAPK10 (P53779 whole entry): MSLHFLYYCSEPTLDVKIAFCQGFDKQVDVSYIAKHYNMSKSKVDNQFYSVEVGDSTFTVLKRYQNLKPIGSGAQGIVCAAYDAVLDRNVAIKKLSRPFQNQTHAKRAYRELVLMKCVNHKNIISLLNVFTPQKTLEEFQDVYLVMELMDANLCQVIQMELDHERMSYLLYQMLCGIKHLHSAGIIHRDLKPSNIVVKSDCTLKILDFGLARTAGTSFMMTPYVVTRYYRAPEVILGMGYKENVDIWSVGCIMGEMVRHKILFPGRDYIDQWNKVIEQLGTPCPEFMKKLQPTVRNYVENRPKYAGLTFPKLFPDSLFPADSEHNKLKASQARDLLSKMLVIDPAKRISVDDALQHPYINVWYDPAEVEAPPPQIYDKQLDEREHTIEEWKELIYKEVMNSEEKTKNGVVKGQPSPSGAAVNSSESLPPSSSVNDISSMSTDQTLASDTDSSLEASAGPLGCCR

On to `O=C1C=CC2(C=C1)OCC(=O)N2c1nc(-c2cccc3ccccc23)nn1-c1ccccc1` [Compound 6a, 4-(3-(Naphthalen-1-yl)-1-phenyl-1H-1,2,4-triazol-5-yl)-1-oxa-4-azaspiro[4.5] deca-6,9-diene-3,8-dione], for which the “early and late apoptosis” value in the series with MDA-MB-231 cells (MDA-MB-231, 1 μM) was “induced both early and late apoptosis”. Also, the “induction of cell apoptosis” value in the series with MDA-MB-231 cells (MDA-MB-231, 48 h of treatment) is “induce cell apoptosis in a dose-dependent manner”. In addition, in the series on Kunming mice (20 mg/kg), the “toxicity to the major organ in mice” value is recorded as “no apparent toxicity”. The “clinical signs in the eyes, skin, and fur” value in the series on Kunming mice (40 mg/kg) was “no remarkable clinical signs”. Besides, in the series on Kunming mice (setting [1]), the ascites at dissection entry is “Ascites were detected” and the “liver volume at dissection” value is listed as “decreased liver volume”. The gain of bodyweight result in the series with Kunming mice (highest dose group (40 mg/kg)) is reported as “lower than the other three groups”. The mortality result in the series with Kunming mice (single dose 10, 20, 40 mg/kg i.p.) is “No mortality occurred”. In the series on 4T1 tumor, the “size of the spleen and liver” value was “enlarged”. At AURKA, the “effect on AURKA” value is “did not have any significant effect”. The “effect on MAPK10” value at MAPK10 was “did not have any significant effect”. On JAK2, the “inhibition on the Janus kinases 2” value is given as “weak inhibition”. Moreover, half-maximal inhibition at JAK2 (Inhibitory effect (IC50) JAK2 Repeat 1, Repeat 1) (IC50) required 41.3 µM. Half-maximal inhibition against JAK2 (Inhibitory effect (IC50) JAK2 Repeat 2, Repeat 2) (IC50) was put at 76.6 µM.
